Laboratory results published in article PMC7296533 (ACS Infectious Diseases, 2020).

How the values were obtained:
[1] = target: NDM-1 (Klebsiella pneumoniae, UniProt C7C422); test: MBL enzyme inhibition assay, fluorescent cephalosporin substrate FC5; type: biochemical
[2] = target: VIM-2 (Escherichia coli, UniProt Q5U7L7); test: MBL enzyme inhibition assay, fluorescent cephalosporin substrate FC5; type: biochemical
Method in brief: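 VIM-2 was expressed from a donated plasmid construct and purified. Test compound was serially diluted in 50 mM HEPES pH 7.2 containing 0.01% Triton X-100 and 1 μM ZnSO4, then preincubated for 15 min at 25 °C with 100 pM enzyme. Fluorescent cephalosporin FC536 (0.5 μM) was added and fluorescence (λex 380, λem 460 nm) followed over 30–40 scans. IC50 was fitted from initial rates against concentration.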

[3] = target: IMP-28; test: MBL enzyme inhibition assay, fluorescent cephalosporin substrate FC5; type: biochemical; settings: read-out: IC50 against IMP-28; 60 pM IMP-28, 1 μM ZnSO4; mean ± SD
Method in brief: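 Recombinant C-terminal His-tagged IMP-28 (pET28b construct). Serial dilutions of test compound were made in 50 mM HEPES pH 7.2 with 0.01% Triton X-100 and 1 μM ZnSO4. Enzyme (60 pM) was preincubated with compound for 15 min at 25 °C. FC536 (16 μM) was added and fluorescence (ex 380/em 460 nm) read immediately over 30–40 cycles. IC50 was curve-fitted from initial velocities versus inhibitor concentration.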

[4] = test system: panel of carbapenem-resistant clinical isolates of Gram-negative bacteria; test: Single concentration synergy assay, summary over the panel; type: cell-based; settings: for Reduction of MIC of Meropenem, in most cases: inhibitor at 32 μg/mL, strains expressing IMP-type enzymes
Method in brief: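 CLSI broth microdilution. Isolates grown overnight on blood agar at 37 °C, then in TSB at 37 °C with shaking to OD600 0.5, and diluted in Mueller-Hinton broth. Meropenem serially diluted in MHB with test compound at a fixed 32 μg/mL final. Incubated 37 °C with shaking for 16–20 h. MIC is the lowest concentration with no visible growth, as the median of triplicates.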

[5] = test system: E. coli RC0089 (clinical NDM-1 positive isolate); test: OD600 checkerboard assay with Meropenem; type: cell-based; settings: E. coli expressing NDM-1

Chain of NDM-1 (C7C422 29-270, looked up, species assumed): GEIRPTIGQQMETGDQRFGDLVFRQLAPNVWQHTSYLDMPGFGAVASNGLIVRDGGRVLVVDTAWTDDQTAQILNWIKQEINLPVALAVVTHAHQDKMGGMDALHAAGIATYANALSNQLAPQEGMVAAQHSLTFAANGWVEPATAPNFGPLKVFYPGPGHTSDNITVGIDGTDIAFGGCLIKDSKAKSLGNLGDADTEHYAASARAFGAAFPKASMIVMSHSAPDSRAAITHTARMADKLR

| SMILES | IC50 [1] [µM] | Effect of zinc sulfate concentration on IC50 against NDM-1 ([1]; zinc sulfate 0.1 to 20 μM) | IC50 [2] [µM] | IC50 [3] [µM] | Reduction of MIC of Meropenem, in most cases [4] [fold] | Relationship with Meropenem in checkerboard (in words) [5] | Synergy with Meropenem against strains expressing serine-carbapenemases ([4]; KPC-2 and OXA-48) | Antibacterial activity of the inhibitor alone ([4]; highest tested concentration 256 μg/mL) |
| --- | --- | --- | --- | --- | --- | --- | --- | --- |
| O=C(O)c1cccc(C(=O)O)n1 [DPA, 2,6-Dipicolinic acid, reference compound] | 3.8 ± 0.04 | zinc-dependent effect | 2.9 ± 0.5 | 17 ± 1 | ≤ 4 | – | – | – |
| O=C(O)CN(CC(=O)O)CC(=O)O [compound 3, Nitrilotriacetic acid] | – | – | ~2.4 | 112 ± 3 | ≤ 4 | strong synergistic relationship | complete lack of synergy | no antibacterial activity |
